Assay results as given in ChEMBL document CHEMBL1152618, “PET-compatible endothelin receptor radioligands: synthesis and first in vitro and in vivo studies” (Bioorg Med Chem, 2009).
Blank lines part the entries; values can stand above or below the molecule they belong to.

Legend:
[1] = biological target: T1, Endothelin receptor type B (Mus musculus, UniProt P48302); assay: Displacement of [125I]ET1 from endothelin B receptor in DBA mouse microsomes; parameters: species or system Microsome
T1 sequence (P48302 whole entry): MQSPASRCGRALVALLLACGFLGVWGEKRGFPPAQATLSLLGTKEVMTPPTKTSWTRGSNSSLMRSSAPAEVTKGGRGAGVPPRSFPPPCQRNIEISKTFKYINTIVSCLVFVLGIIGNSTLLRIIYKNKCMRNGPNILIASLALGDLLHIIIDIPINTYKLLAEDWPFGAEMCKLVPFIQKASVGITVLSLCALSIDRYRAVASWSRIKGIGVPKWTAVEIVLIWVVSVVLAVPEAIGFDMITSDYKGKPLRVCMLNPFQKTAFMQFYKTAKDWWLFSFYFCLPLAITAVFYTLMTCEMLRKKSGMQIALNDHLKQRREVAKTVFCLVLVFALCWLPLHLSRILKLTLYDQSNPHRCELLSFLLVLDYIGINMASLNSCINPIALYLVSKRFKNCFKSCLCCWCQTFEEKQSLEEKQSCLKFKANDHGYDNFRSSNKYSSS
How it was run: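 Ventricular microsomes from DBA mice were prepared by homogenization and differential centrifugation in EDTA/HEPES/benzamidine buffers (pH 7.4). 10 µg membranes were incubated with 40 pM [125I]ET-1 and competitor (10 pM–100 µM) in Tris-HCl/154 mM NaCl/ascorbic acid (pH 7.4) at 37 °C for 4 h. Samples were filtered on GF/B and gamma counted. A two-site nonlinear fit gave the low-affinity IC50, which was converted to Ki by Cheng–Prusoff (KD 208 pM).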

[2] = Biodistribution in C57BL/6 mouse duodenal wall content assessed as drug uptake index at 0.3 to 1 mmol/kg, iv after 30 mins; type: ADME, organism-based; details: in vivo, 0.5 h, in the assay text read “0.3 to 1 nmol/kg” for “0.3 to 1 mmol/kg”
How it was run: (§1)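 Adult C57BL/6 mice (male and female, 25–30 g), tail-vein cannulated under isoflurane/N2O/O2, allowed ~1 h recovery, conscious under light restraint. [18F]tracer 0.2–2.0 MBq (0.3–1.0 nmol/kg) given as iv bolus. Killed by iv pentobarbitone 200 mg/kg at 30 min. Duodenal contents were moved directly into weighed vials, and duodenal wall was blotted. Gamma counting. Uptake index = (cpm/g tissue)/(cpm injected/g body weight).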

[3] = Biodistribution in C57BL/6 mouse duodenal content assessed as drug uptake index at 0.3 to 1 mmol/kg, iv after 30 mins; type: ADME, organism-based; details: in vivo, 0.5 h, in the assay text read “0.3 to 1 nmol/kg” for “0.3 to 1 mmol/kg”; how it was run: as §1
Plasma [4] = assay: Stability in Wistar rat plasma assessed as compound remaining at 19 MBq; type: ADME, cell-free
How it was run: (§2)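 Plasma from one anesthetized male Wistar rat (350 g), taken by cardiac puncture and stored at −20 °C overnight. 0.5 ml samples were incubated with 19 MBq [18F]tracer at 37 °C for 1, 2.5, 20 and 60 min. Protein was precipitated with ice-cold acetonitrile and centrifuged. Pellet and supernatant radioactivity were measured for protein binding. Supernatant was analyzed by gradient radio-RP-HPLC (C18, water/acetonitrile with 0.1% TFA).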

[5] = Drug level in C57BL/6 mouse bile at 6.6 MBq, iv after 3 to 4 mins; type: ADME, organism-based; details: in vivo
How it was run: (§3)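 Female C57BL/6 mice (22–23 g) under isoflurane 2% anesthesia with tail-vein catheters were imaged two at a time in a quadHIDAC small-animal PET scanner. [18F]tracer (6.6 MBq in 100 µl, saline flush) was injected 30 s after acquisition start. List-mode data were collected for 2 h and reconstructed iteratively. Radioactivity (cps/ml) was read from ROIs over organs in five coronal planes.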

[6] = Drug level in C57BL/6 mouse urine at 6.6 MBq, iv after 5 to 60 mins; type: ADME, organism-based; details: in vivo; how it was run: as §3
Rattus norvegicus [7] = assay: Stability in Wistar rat assessed as compound remaining at 40 MBq, iv after 10 mins; type: ADME, organism-based; details: in vivo
How it was run: (§4)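 Single rat given 40 MBq [18F]tracer as an iv tail-vein bolus. Blood (600–800 µl) was drawn from a tail-artery catheter at 2.5, 10, 20 and 60 min and centrifuged to plasma. Proteins were precipitated with ice-cold acetonitrile. Supernatant was spiked with 10 µg unlabeled reference and analyzed by radio-RP-HPLC.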

Plasma [8] = assay: Protein binding in Wistar rat plasma at 19 MBq; type: ADME, cell-free; how it was run: as §2
Rattus norvegicus [9] = assay: Stability in Wistar rat assessed as compound remaining at 40 MBq, iv after 2.5 mins; type: ADME, organism-based; details: in vivo; how it was run: as §4
Plasma [10] = assay: Stability in C57BL/6 mouse plasma assessed as compound remaining after 5 mins; type: ADME, cell-free
How it was run: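 C57BL/6 mice (adult, both sexes) were prepared as for biodistribution and given [18F]tracer as a 100 µl tail-vein bolus. Killed by iv pentobarbitone at 5 or 20 min. Cardiac blood was centrifuged, and plasma from two mice was pooled. After acetonitrile protein precipitation, supernatant was spiked with 10 µg unlabeled reference and analyzed by radio-RP-HPLC.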

Plasma [11] = assay: Stability in plasma assessed as compound remaining after 20 mins

SMILES: COc1ccc(C2(O)OC(=O)C(c3ccc4c(c3)OCO4)=C2Cc2cc(OC)c(OC)c(OCCBr)c2)cc1 (stereo unspecified)
Ki [1]: 170 nM

SMILES: COc1ccc(C2(O)OC(=O)C(c3ccc4c(c3)OCO4)=C2Cc2cc(OC)c(OC)c(OCC[18F])c2)cc1 (stereo unspecified)
Drug uptake [2]: 9
Drug uptake [3]: 33
Stability (Plasma [4]): Stable
Drug uptake [5]: 6000 cps/ml
Drug uptake [6]: 200 cps/ml
Stability (Rattus norvegicus [7]): Stable
PPB (Plasma [8]): 4.6%
Stability (Rattus norvegicus [9]): Stable
Stability (Plasma [10]): Stable
Stability (Plasma [11]): Stable

SMILES: COc1cc(CC2=C(c3ccc4c(c3)OCO4)C(=O)OC2(O)c2ccc(OCCOS(=O)(=O)c3ccc(C)cc3)cc2)cc(OC)c1OC (stereo unspecified)
Ki [1]: 96 nM

Next, values leading:

Ki [1]: 1.26 nM
SMILES: COc1ccc(C2(O)OC(=O)C(c3ccc4c(c3)OCO4)=C2Cc2cc(OC)c(OC)c(OCCOS(=O)(=O)c3ccc(C)cc3)c2)cc1 (stereo unspecified)

Ki [1]: 240 nM
SMILES: COc1ccc(C2(O)OC(=O)C(c3ccc4c(c3)OCO4)=C2Cc2cc(OC)c(OC)c(OCCF)c2)cc1 (stereo unspecified)

Ki [1]: 72 nM
SMILES: COc1cc(CC2=C(c3ccc4c(c3)OCO4)C(=O)OC2(O)c2ccc(OCCBr)cc2)cc(OC)c1OC (stereo unspecified)

Ki [1]: 98 nM
SMILES: COc1cc(CC2=C(c3ccc4c(c3)OCO4)C(=O)OC2(O)c2ccc(OCCF)cc2)cc(OC)c1OC (stereo unspecified)
